The source made the active and inactive calls. The calls are words filed in the database; no cut-off is given here.
Key:
HeLa [1] = assay: Cytotoxicity against human HeLa cells assessed as reduction in cell viability after 4 hrs by MTT assay; format: functional, cell-based
Procedure, shortened: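 MTT: 10,000–20,000 cells/well attached for 16 h, then washed twice with serum-free RPMI. Treated with 1–200 µM for 4 h, 3 parallel runs per concentration. MTT added for 2 h; medium partly removed and isopropanol added. A590 read. Viability = (A treated − A doxorubicin)/(A medium − A doxorubicin)×100. Mean of three experiments, triplicate wells each.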

Detroit 562 = assay: Cytotoxicity against human Detroit 562 cells assessed as reduction in cell viability after 4 hrs by MTT assay; format: functional, cell-based
MCF7 [2] = assay: Induction of apoptosis in human MCF7 cells assessed as early apoptotic cells at 1 uM after 16 hrs by annexin-V FITC/propidium iodide staining based flow cytometric analysis relative to control; format: functional
Procedure, shortened: (§1)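 Cells were grown in DMEM with 10% heat-inactivated FBS at 37 °C and 5% CO₂, then plated at 500,000 cells/well in 24-well plates. They were treated from a DMSO stock (DMSO ≤0.1%) for 8, 12 or 16 h. After a PBS wash, cells were resuspended in binding buffer (10 mM HEPES pH 7.4, 2.5 mM CaCl₂, 140 mM NaCl, 0.1% BSA), stained 40 min with FITC-annexin V, then with PI, and run on the flow cytometer immediately. Values are the mean of three independent experiments.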

HeLa [3] = assay: Induction of apoptosis in human HeLa cells assessed as viable cells at 1 uM after 12 hrs by annexin-V FITC/propidium iodide staining based flow cytometric analysis relative to control; format: functional; conditions: read-out: Activity; procedure, shortened: as §1
HeLa [4] = assay: Induction of apoptosis in human HeLa cells assessed as early apoptotic cells at 1 uM after 16 hrs by annexin-V FITC/propidium iodide staining based flow cytometric analysis relative to control; format: functional; procedure, shortened: as §1
MCF7 [5] = assay: Induction of cell cycle arrest in human MCF7 cells at 1 uM after 16 hrs by propidium iodide/RNase A staining based FACS analysis; format: functional
Procedure, shortened: (§2)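 Cells were seeded at 1 million cells/mL in 24-well plates and grown to 70% confluence. They were exposed at 1 µM for 16 h, washed in cold PBS, fixed in absolute ethanol and stored at −20 °C. Staining was with RNase A (20 µg/mL final) and PI (50 µg/mL final) for 30 min at 37 °C in the dark. Results are given as the percentage of cells in each cell-cycle phase by FACS.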

HeLa [6] = assay: Induction of cell cycle arrest in human HeLa cells at 1 uM after 16 hrs by propidium iodide/RNase A staining based FACS analysis; format: functional; procedure, shortened: as §2
MCF7 [7] = assay: Induction of nitric oxide production in human MCF7 cells at 5 uM measured over 8 hrs by Griess reaction based assay relative to control; format: functional
Procedure, shortened: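 Cells seeded at 2×10^6 cells/well for 12 h, then exposed to 1, 5 and 10 μM compound for 8 h at 37 °C. Culture supernatant mixed with Griess reagent (0.002% N-1-naphthyl-ethylenediamine dihydrochloride, 0.5% sulfanilic acid, 14% glacial acetic acid). Nitrite read by absorbance at 550 nm and compared with vehicle group.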

HeLa [8] = assay: Effect on mitochondrial membrane potential in human HeLa cells assessed as shift change at 5 uM after 1 hrs by Rhodamine 123 dye-based fluorescence assay; format: functional, cell-based
Procedure, shortened: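 Mitochondrial potential: HeLa or MCF-7 cells treated with 5 µM (final) for 1, 2, 4 and 8 h. Rhodamine 123 added, cells incubated 30 min at 37 °C, washed with PBS, and analysed by flow cytometry. Fluorescence histogram shift is compared with control.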

MCF7 [9] = assay: Induction of caspase-dependent apoptosis in human MCF7 cells assessed as activation of caspase-3 at 1 to 3 uM after 24 hrs by Western blot analysis; format: functional, cell-based
Procedure, shortened: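 Cleaved caspase-3 immunoblot. Cells were exposed at 1, 3 and 5 µM for 24 h at 37 °C, with paclitaxel 3 µM as positive control. Lysis was in ice-cold Triton X-100 buffer, and protein was measured by BCA. Lysates were separated by electrophoresis, transferred to nitrocellulose and blocked in milk. Primary antibody was applied overnight at 4 °C and secondary for 1 h at 28 °C. Detection was by enhanced chemiluminescence.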

HeLa [10] = assay: Induction of caspase-dependent apoptosis in human HeLa cells assessed as activation of caspase-8 at 1 to 3 uM after 24 hrs by Western blot analysis; format: functional, cell-based
Procedure, shortened: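 Cells were treated at 1, 3 and 5 µM for 24 h at 37 °C. Lysis was in ice-cold Triton X-100 buffer with protease and phosphatase inhibitors; nuclear proteins were extracted separately. Protein was quantified by BCA. Lysates were separated by electrophoresis, transferred to nitrocellulose and blocked in non-fat milk for 1 h. Primary antibody was applied overnight at 4 °C and secondary for 1 h at 28 °C. Detection was by enhanced chemiluminescence.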

HeLa [11] = assay: Induction of ROS generation in human HeLa cells at 5 uM after 24 hrs by CM-H2DCFDA staining-based FACS analysis; format: functional, cell-based
Procedure, shortened: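 CM-H2DCFDA ROS: HeLa or MCF-7 cells at 2×10^6/well in 6-well plates treated with 5 μM (final) for 12 or 24 h at 37 °C. Cells harvested, washed with PBS, stained with CM-H2DCFDA in PBS 30 min at 37 °C, washed with ice-cold PBS. Read by FACScan with 488 nm argon laser.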

[12] = target: T1, MAP kinase p38 (Homo sapiens) (UniProt O15264+Q15759+Q16539+P53778); assay: Activation of MAPK p38 phosphorylation in human MCF7 cells assessed as increase in ratio of phosphorylated p38 to total p38 level at 5 uM by ELISA; format: cell-based
Procedure, shortened: (§3)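 Cell-based ELISA: HeLa or MCF-7 cells (20×10^3/well) grown overnight at 37 °C, 5% CO2, treated with 5 μM, then fixed and blocked. Probed with rabbit anti-total and anti-phospho P38, JNK or ERK1/2 (1:100), then HRP anti-rabbit IgG. Result is the phospho/total ratio; inhibitor arms use […], […] or SP600125. n=3.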

[13] = target: T1, MAP kinase p38 (Homo sapiens); assay: Activation of MAPK p38 phosphorylation in human MCF7 cells assessed as increase in ratio of phosphorylated p38 to total p38 level at 5 uM in presence of p38 kinase inhibitor […] by ELISA; format: cell-based; procedure, shortened: as §3
[14] = target: T2, Mitogen-activated protein kinase; ERK1/ERK2 (Homo sapiens) (UniProt P27361+P28482); assay: Activation of ERK1/2 phosphorylation in human HeLa cells assessed as increase in ratio of phosphorylated ERK1/2 to total ERK1/2 level at 5 uM in presence of ERK1/2 inhibitor PD98059 by ELISA; format: cell-based; procedure, shortened: as §3
MCF7 [15] = assay: Induction of ERK/MAPK signal transduction pathway in human MCF7 cells assessed as increase in p53 phosphorylation; format: cell-based
MCF7 [16] = assay: Induction of ERK/MAPK signal transduction pathway in human MCF7 cells assessed as increase in c-fos level; format: cell-based
[17] = target: T2, Mitogen-activated protein kinase; ERK1/ERK2 (Homo sapiens); assay: Induction of ERK/MAPK signal transduction pathway in human MCF7 cells assessed as increase ERK1/2 translocation; format: cell-based

T2 sequence (P27361 whole entry, looked up): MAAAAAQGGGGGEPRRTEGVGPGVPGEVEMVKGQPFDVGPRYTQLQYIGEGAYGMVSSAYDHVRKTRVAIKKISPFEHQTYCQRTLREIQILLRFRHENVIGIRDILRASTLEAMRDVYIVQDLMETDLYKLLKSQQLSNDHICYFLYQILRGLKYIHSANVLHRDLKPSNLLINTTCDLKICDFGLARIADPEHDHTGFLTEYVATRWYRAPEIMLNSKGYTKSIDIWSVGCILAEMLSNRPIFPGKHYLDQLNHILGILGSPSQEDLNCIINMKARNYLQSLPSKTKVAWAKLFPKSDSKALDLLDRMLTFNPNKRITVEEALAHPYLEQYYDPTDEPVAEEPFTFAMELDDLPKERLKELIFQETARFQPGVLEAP
T2 sequence (P28482 whole entry, looked up): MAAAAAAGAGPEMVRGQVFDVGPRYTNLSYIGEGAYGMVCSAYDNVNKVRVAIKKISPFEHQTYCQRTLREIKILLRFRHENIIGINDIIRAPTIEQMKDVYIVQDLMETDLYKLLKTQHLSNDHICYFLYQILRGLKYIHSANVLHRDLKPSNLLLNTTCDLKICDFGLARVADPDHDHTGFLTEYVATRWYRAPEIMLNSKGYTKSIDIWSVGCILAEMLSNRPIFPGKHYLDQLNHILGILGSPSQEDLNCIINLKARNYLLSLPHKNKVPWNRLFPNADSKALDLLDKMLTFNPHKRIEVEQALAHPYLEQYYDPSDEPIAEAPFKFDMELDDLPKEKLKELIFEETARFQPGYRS

Cn1cc(/C=N\NC(=O)c2cn(C)c3ccc(Br)cc23)c2ccccc21
Activity (HeLa [1]): Dose-dependent effect
IC50 (HeLa [1]; Homo sapiens, HeLa, 4 h, read-out: IC50): 1690 nM
Activity (Detroit 562): Dose-dependent effect
IC50 (Detroit 562; Detroit 562, 4 h): 22.7 µM
Activity (MCF7 [2]): 16.41%
viability at 1 µM (HeLa [3]): 47.8%
Activity (HeLa [4]): 12.23%
Activity (MCF7 [5]): inactive
Activity (HeLa [6]): inactive
Activity (MCF7 [7]): 48.9%
Activity (HeLa [8]): Active
Activity (MCF7 [9]): inactive
Activity (HeLa [10]): inactive
Activity (HeLa [11]): Active
Activity [12]: Active
Activity [13]: inactive
Activity [14]: inactive
Activity (MCF7 [15]): Active
Activity (MCF7 [16]): Active
Activity [17]: Active

Source: ChEMBL document CHEMBL4316598, “Synthesis, antiproliferative and apoptosis induction potential activities of novel bis(indolyl)hydrazide-hydrazone derivatives” (Bioorg Med Chem, 2019)
